ChEMBL document CHEMBL1156370, “Leishmanicidal, antiplasmodial, and cytotoxic activity of novel diterpenoid 1,2-quinones from Perovskia abrotanoides: new source of tanshinones” (J Nat Prod, 2001)
Blank lines part the entries; values can stand above or below the compound they belong to.

How the values were obtained:
[1] = test system: Leishmania major; test: Antileishmanial activity against Leishmania major promastigotes assessed as inhibition of [3H]thymidine uptake after 2 hrs by liquid scintillation counting; assay type: functional, organism-based
Method in brief: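 WHO reference vaccine strain promastigotes kept at 26 °C in RPMI 1640 with 25 mM HEPES, 4 mM L-glutamine, gentamicin, 10% heat-inactivated FCS. Compounds from DMSO stock diluted in medium, incubated with 1 × 10^7 promastigotes/mL for 2 h; [3H]thymidine then added, 18 h further incubation, harvest, scintillation counting of incorporated label.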

[2] = test system: PBMC; test: Inhibition of phytohemagglutininin A-stimulated human PBMC proliferation assessed as decrease in [14C]thymidine incorporation; assay type: functional, cell-based
[3] = test system: Plasmodium falciparum; test: Antimalarial activity after 24 hrs against chloroquine-sensitive Plasmodium falciparum 3D7 by [3H]phenylalanine uptake
[4] = Cytotoxicity against drug-sensitive human KB-3-1 cells after 48 hrs by MTS/PMS assay; assay type: functional, cell-based; settings: KB 3-1, 48 h
Method in brief: (§1)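 Mycoplasma-free KB-3-1 and vinblastine-selected KB-V1 (passages 5-15, no vinblastine pressure) in DMEM/10% FBS, 37 °C, 5% CO2. Seeded 4 × 10^3 (KB-3-1) or 7 × 10^3 (KB-V1) cells/well, 24 h preincubation, then 48 h with compounds (DMSO ≤0.25%). MTS/PMS read at 492 nm after ~50 min; six repeats per concentration, IC50 from ≥3 independent determinations on different passages.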

[5] = Cytotoxicity against multidrug-resistant human KBV1 cells after 48 hrs by MTS/PMS assay; assay type: functional, cell-based; settings: KB-V1, 48 h; method in brief: as §1
[6] = Resistance index, ratio of IC50 for multidrug-resistant human KBV1 cells to IC50 for drug-sensitive human KB-3-1 cells; assay type: functional

Compound: C[C@H]1COC2=C1C(=O)C(=O)c1c2ccc2c1C(=O)CCC2(C)C
IC50 [1]: 25.7 µM | IC50 [2]: 12.4 µM | IC50 [3]: 17.6 µM

Compound: COC(=O)c1ccccc1-c1c2ccc(=N)cc-2oc2cc(N)ccc12.Cl [RHODAMINE123]
IC50 [4]: 1.6 µM | IC50 [5]: > 500 µM | Ratio IC50 [6]: 500

Compound: CC(C)C1=Cc2ccc3c(c2C(=O)C1=O)C(=O)CCC3(C)C
IC50 [1]: 17.9 µM | IC50 [4]: 46.6 µM | IC50 [5]: 47.8 µM | IC50 [2]: 44.6 µM | IC50 [3]: 13 µM

Compound: C[C@H]1COC2=C1C(=O)C(=O)c1c2ccc2c1[C@H](O)CCC2(C)C
IC50 [1]: 46.7 µM | IC50 [4]: 5 µM | IC50 [5]: 5.6 µM | IC50 [2]: 16 µM | IC50 [3]: 26.9 µM

Compound: C[C@H]1COC2=C1C(=O)C(=O)c1c2ccc2c1CCCC2(C)C [CRYPTOTANSHINONE]
IC50 [1]: 18.4 µM | IC50 [4]: 6.9 µM | IC50 [5]: 7.5 µM | IC50 [2]: 37.4 µM | IC50 [3]: 12.5 µM

IC50 [1]: 0.16 µM
Compound: C[C@@H]1[C@H](O)[C@@H](C)/C=C/C=C/C=C/C=C/C=C/C=C/C=C/[C@H](O[C@@H]2O[C@H](C)[C@@H](O)[C@H](N)[C@@H]2O)C[C@@H]2O[C@](O)(C[C@@H](O)C[C@@H](O)[C@H](O)CC[C@@H](O)C[C@@H](O)CC(=O)O[C@H]1C)C[C@H](O)[C@H]2C(=O)O [AMPHOTERICIN B]

Compound: CC[C@]1(O)C[C@@H]2CN(CCc3c([nH]c4ccccc34)[C@@](C(=O)OC)(c3cc4c(cc3OC)N(C)[C@H]3[C@@](O)(C(=O)OC)[C@H](OC(C)=O)[C@]5(CC)C=CCN6CC[C@]43[C@@H]65)C2)C1 [VINBLASTINE]
Ratio IC50 [6]: 210
